Measurements published in ChEMBL document CHEMBL5096188, “Quinolinonyl Non-Diketo Acid Derivatives as Inhibitors of HIV-1 Ribonuclease H and Polymerase Functions of Reverse Transcriptase” (J Med Chem, 2021).
Calls of active or inactive are those of the source. The calls are words filed in the database; no cut-off is given here.

System: not listed separately
Experiment: Selectivity index, ratio of CC50 for cytotoxicity against human HeLa-CD4-LTR-beta-gal cells to EC50 for antiviral activity against HIV 1 infected in human HeLa-CD4-LTR-beta-gal cells
Assay type: toxicity, cell-based
Conditions: read-out: Ratio CC50/EC50
Procedure, shortened: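 Selectivity index is CC50/EC50. Both values come from HeLa-CD4-LTR-β-gal cells at 24 h. EC50 is from β-galactosidase readout after infection with in-house HIV-1 (H9-laï coculture). CC50 is from the CellTiter 96 AQueous One proliferation assay.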

Row | Compound | selectivity ratio
1 | CCOC(=O)/C=C/C(=O)/C=C/c1cccn1Cc1ccccc1Cl | > 13.7

Biological target: T1, Human immunodeficiency virus type 1 reverse transcriptase (Human immunodeficiency virus 1, UniProt Q72547)
Experiment: Inhibition of HIV-1 reverse transcriptase associated RNA-dependent DNA polymerase activity using poly(A)-oligo(dT) as template/primer incubated for 30 mins by multilabel counter plate reader analysis
Conditions: not given

Row | Compound | IC50 [µM]
2 | O=C(/C=C/c1ccc2c(c1)c(=O)c(C(=O)O)cn2Cc1ccc(F)cc1)c1ccccc1 | > 100

Biological target: T1, Human immunodeficiency virus type 1 reverse transcriptase
Experiment: Inhibition of recombinant His-tagged wild-type HIV-1 group M subtype B BH10 reverse transcriptase-associated RNase H activity harboring p66/p51 hetrodimer expressed in Escherichia coli M15 using GTTTTCTTTTCCCCCCTGAC-30 fluorescein/50-CAAAAGAAAAGGGGGGACUG-30 Dabcyl RNA/DNA template-primer as substrate incubated for 1 hr by multilabel counter plate reader analysis
Conditions: not given
Procedure, shortened: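 His-tagged p66/p51 RT was expressed in E. coli M15, with mutations placed in p66 by site-directed mutagenesis. The mix held 50 mM Tris HCl pH 7.8, 6 mM MgCl2, 1 mM DTT, 80 mM KCl, 250 nM fluorescein/Dabcyl RNA/DNA hybrid and serial compound dilutions, with no preincubation. Reactions were started with enzyme (wt, R448A, K451A 20 ng; K540A 40 ng; N474A 500 ng), run 1 h at 37 °C and read at 490/528 nm. Duplicates were repeated at least twice; IC50 is mean ± SD.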

Row | Compound | IC50 [µM]
3 | O=C(O)c1cn(Cc2ccc(F)cc2)c2ccccc2c1=O | > 100
4 | CCOC(=O)c1cn(Cc2ccc(F)cc2)c2ccc(OC)cc2c1=O | > 100
5 | N#Cc1ccc2c(c1)c(=O)c(C(=O)O)cn2Cc1ccc(F)cc1 | > 100
6 | CCOC(=O)c1cn(Cc2ccc(F)cc2)c2ccc(OCc3ccc(-c4ccccc4)cc3)cc2c1=O | > 100
7 | CCOC(=O)c1cn(Cc2ccc(F)cc2)c2ccc(C#N)cc2c1=O | > 100
8 | CCOC(=O)c1cn(Cc2ccc(F)cc2)c2ccc(O)cc2c1=O | > 100
9 | CCOC(=O)c1cn(Cc2ccc(F)cc2)c2ccc(OCCCN(C)C)cc2c1=O | > 100
10 | COc1ccc2c(c1)c(=O)c(C(=O)O)cn2Cc1ccc(F)cc1 | > 100
11 | CCOC(=O)c1cn(Cc2ccc(F)cc2)c2ccc(S(C)(=O)=O)cc2c1=O | > 100
12 | O=C(O)c1cn(Cc2ccc(F)cc2)c2ccc(C(F)(F)F)cc2c1=O | > 100

System: not listed separately
Experiment: Metal chelating activity assessed as Mg2+-compound complex formation at 4.1 x 10^-5 M by UV-visible spectrophotometric titration analysis
Conditions: dose 4.1 10^-5M
Procedure, shortened: (§1)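 Compound in absolute ethanol, titrated with MgCl2 stock solutions (4 10–5 to 0.2 M, diluted in ethanol). UV–vis spectra were recorded from 230 to 370 or 600 nm against ethanol in a 1 cm quartz cuvette, in triplicate. Stoichiometry was found by Job's method using equimolar metal/ligand mixtures. ΔA was plotted against ligand mole fraction, and the maximum was located by linear regression.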

Row | Compound | Activity
13 | CCOC(=O)c1cn(Cc2ccc(F)cc2)c2ccc(OCc3cccc4ccccc34)cc2c1=O | Active

System: not listed separately
Experiment: Metal chelating activity assessed as Mg2+-compound complex formation at 3.8 x 10^-5M by UV-visible spectrophotometric titration analysis
Conditions: dose 3.8 10^-5M
Procedure, shortened: as §1

Row | Compound | Activity
14 | O=C(O)c1cn(Cc2ccc(F)cc2)c2ccc(OCc3cccc4ccccc34)cc2c1=O | Active

Biological target: Human immunodeficiency virus type 1 integrase (Human immunodeficiency virus 1, UniProt Q7ZJM1)
Sequence (Q7ZJM1 whole entry): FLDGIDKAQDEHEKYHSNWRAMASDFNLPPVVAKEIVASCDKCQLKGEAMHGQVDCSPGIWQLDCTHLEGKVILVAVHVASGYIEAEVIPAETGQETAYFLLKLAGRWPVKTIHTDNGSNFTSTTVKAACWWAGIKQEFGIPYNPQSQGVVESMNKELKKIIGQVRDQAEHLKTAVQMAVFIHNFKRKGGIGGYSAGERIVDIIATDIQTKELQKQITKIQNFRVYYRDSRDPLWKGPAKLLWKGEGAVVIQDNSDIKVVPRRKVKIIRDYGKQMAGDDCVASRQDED
Experiment: Inhibition of recombinant His-tagged HIV-1 NL4-3 integrase expressed in Escherichia coli BL21 pLys using GTGTGGAAAATCTCTAGCA/ACTGCTAGAGATTTTCCACAC as DNA substrate incubated for 2 hrs by densitometric analysis
Conditions: not given

Row | Compound | IC50 [µM]
15 | O=C(O)c1cn(Cc2ccc(F)cc2)c2ccc(OCc3cccc(Cl)c3Cl)cc2c1=O | > 100
16 | O=C(O)c1cn(Cc2ccc(F)cc2)c2ccc(OCc3ccc4c(c3)OCO4)cc2c1=O | > 100
17 | CC(=O)c1ccc2c(c1)c(=O)c(C(=O)O)cn2Cc1ccc(F)cc1 | > 100
18 | O=C(O)c1cn(Cc2ccc(F)cc2)c2ccc(OCc3ccc(-c4ccccc4)cc3)cc2c1=O | > 250
19 | CCOC(=O)/C=C/C(=O)/C=C/c1cccn1Cc1ccccc1Cl | > 100
20 | CCOC(=O)c1cn(Cc2ccc(F)cc2)c2ccc(C(C)=O)cc2c1=O | > 100
21 | O=C(O)c1cn(Cc2ccc(F)cc2)c2ccc(OCc3cccc4ccccc34)cc2c1=O | > 100
